The values that follow come from ChEMBL document CHEMBL1121471, “Synthesis and structure-activity relationships among alpha-adrenergic receptor agonists of the phenylethanolamine type” (J Med Chem, 1980).

Assay [1] has as its target T1, Adrenergic receptor alpha (Rattus norvegicus) (UniProt P15823+P23944+P43140+P22086+P19328+P22909). Description: Binding affinity to alpha adrenergic receptors in rat aorta. Type of assay: tissue-based. The gist of the method:
(§1)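 Helical strips of rat aorta (1.5–2 cm × 3–4 mm) were held in Krebs-Henseleit at 37 °C, gassed with 95% O2/5% CO2, at 2 g resting tension, and equilibrated about 2 h. Cumulative contraction curves were recorded isometrically, first for norepinephrine, then after washout and 1 h rest for the test agonist. pD2 (−log ED50) was derived by the Ariens–Van Rossum method. Intrinsic activity is the compound's maximum response divided by the norepinephrine maximum.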

Assay [2] addresses T1, Adrenergic receptor alpha (Rattus norvegicus). Description: Ratio of maximum contraction of rat aorta elicited versus that elicited by noradrenaline (defined as intrinsic activity). Format: functional, tissue-based. The gist of the method: as §1
Assay [3] is described as follows: Intrinsic activity of the compound, which is expressed as the ratio of the maximum response to the maximum response to norepinephrine. Type of assay: functional. The gist of the method: as §1

Consider `CCc1cc(C(O)CN)ccc1O` (stereo not drawn), for which, in assay [1], the pD2 was 6.09. Moreover, the Ratio in assay [2] worked out at 0.9.

As for `NCC(O)c1ccc(O)c(F)c1` (stereo not drawn), in assay [1], the pD2 was found to be 6.78. Moreover, the Ratio in assay [2] is 1.

In assay [1], `COC(=O)c1cc(C(O)CN)ccc1O` (stereo not drawn) showed a pD2 of 4.85. Further, in assay [2], the Ratio stood at 0.9.

The compound `NCC(O)c1ccc(I)c(O)c1` (stereo not drawn) registered a pD2 in assay [1] of 4.99. Further, the Ratio in assay [2] worked out at 0.9.

In the case of `CS(=O)(=O)Nc1ccc(C(O)CN)cc1O` (stereo not drawn), the pD2 in assay [1] was determined as 3.2. Moreover, the Ratio in assay [2] is 0.8.

Compound `Cc1cc(C(O)CN)ccc1O` (stereo not drawn) had a pD2 in assay [1] of 5.96. In assay [2], the Ratio was 1.

Consider `NCC(O)c1ccc(O)cc1` (stereo not drawn), for which the pD2 in assay [1] is 6.08. Further, the Ratio in assay [2] is 1.1.

The compound `CC(C)c1ccc(C(O)CN)cc1O` (stereo not drawn) had a pD2 in assay [1] of 5. For the same compound, the Ratio in assay [2] amounted to 0.7.

Consider `NCC(O)c1ccc(O)c(C2CCCCC2)c1` (stereo not drawn), for which, in assay [1], the pD2 was 6.73. Besides, the Ratio in assay [2] is 1.1.

Compound `Cc1ccc(C(O)CN)cc1O` (stereo not drawn) yielded a pD2 in assay [1] of 5.66. In assay [3], the Intrinsic is 1.3.

In turn, `NC[C@H](O)c1ccc(O)c(O)c1` gave a pD2 in assay [1] of 8.8. Further, in assay [2], the Ratio stood at 1.

In assay [1], `COc1ccc(C(O)CN)cc1O` (stereo not drawn) registered a pD2 of 4.97. Further, the Ratio in assay [2] worked out at 1.

In assay [1], `NCC(O)c1ccc(O)c(Br)c1` (stereo not drawn) gave a pD2 of 5.57. For the same compound, in assay [2], the Ratio was determined as 1.1.

With `NCC(O)c1ccc(C2CCCCC2)c(O)c1` (stereo not drawn), the pD2 in assay [1] is 4.86. Besides, the Ratio in assay [2] stood at 0.7.

`NCC(O)c1ccc(Br)c(O)c1` (stereo not drawn) had a pD2 in assay [1] of 5.58. Also, the Ratio in assay [2] came out at 1.

For the compound `NCC(O)c1ccc(O)c(I)c1` (stereo not drawn), the pD2 in assay [1] was found to be 5.5. Also, the Ratio in assay [2] was determined as 0.9.

`CCc1ccc(C(O)CN)cc1O` (stereo not drawn) registered a pD2 in assay [1] of 5.2. In assay [2], the Ratio is 1.1.

In assay [1], `CC(C)c1cc(C(O)CN)ccc1O` (stereo not drawn) had a pD2 of 6.53. Also, the Ratio in assay [2] turned out to be 1.2.

For `CS(=O)(=O)Nc1cc(C(O)CN)ccc1O` (stereo not drawn), in assay [1], the pD2 came out at 7.19. Besides, in assay [2], the Ratio was 1.1.

As for `NCC(O)c1ccc(O)c(C(=O)O)c1` (stereo not drawn), the pD2 in assay [1] stood at 4.07. Moreover, the Ratio in assay [2] amounted to 1.

`NCC(O)c1cccc(O)c1` (stereo not drawn): the pD2 in assay [1] was determined as 8.21. The Ratio in assay [2] came out at 1.

In assay [1], `COc1cc(C(O)CN)ccc1O` (stereo not drawn) had a pD2 of 6.23. Also, the Ratio in assay [2] came to 1.1.

In assay [1], `NCC(O)c1ccc(Cl)c(O)c1` (stereo not drawn) had a pD2 of 6.35. Also, the Ratio in assay [2] worked out at 1.1.

In turn, `NCC(O)c1ccc(O)c(Cl)c1` (stereo not drawn) registered a pD2 in assay [1] of 5.85. Besides, in assay [2], the Ratio came to 1.
